Fh CTSL1 inh: cathepsin L1 inhibition, PFM18AAP counter-screen; AID 1906; recombinant F. hepatica cathepsin L1, Z-Leu-Arg-MCA fluorescence; 0.49% of 300,000 active; inhibition, % at 5.96 µM;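 active = inhibition above the mean of all tested compounds plus 3 SD, set per screening campaign, cut at about 17% in these data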
IMP-1 inh: blocks Pseudomonas aeruginosa IMP-1 metallo-beta-lactamase; purified IMP-1, nitrocefin hydrolysis, epi-absorbance fluorescence; inhibition, % at 5.6 µM; 0.45% of 290,000 active; AID 1556;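 active = inhibition above the mean plus 3 SD of all compounds in the same screening run, cut at about 4.5% in these data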
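System: purified IMP-1 / Input: IMP-1 dispensed at 0.2 nM / Medium: 50 mM HEPES pH 7.1, 50 µM ZnSO4, 0.05% Brij 35 / Timing: 15 min enzyme–compound preincubation, then 25 min nitrocefin reaction, 25 °C / Technique: plate fluorescence quenching by hydrolysis product, ex 480/em 530 nm / Repeats: singlicate testing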
VIM-2 inh: inhibitors of Pseudomonas aeruginosa VIM-2 metallo-beta-lactamase; purified VIM-2, nitrocefin hydrolysis, epi-absorbance fluorescence; inhibition, % at 5.6 µM; 0.89% of 290,000 active;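 active = inhibition above the mean of all tested compounds plus 3 SD, cutoff set per screening run, cut at about 7.5% in these data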;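 note: red hydrolysis product quenches plate fluorescence so inhibitors raise well fluorescence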
p-CIP stab down: p/CIP protein destabilization; AID 1984; F442A p/CIP-EGFP cells, EGFP fluorescence, 16 h; Q05BA5; 0.01% of 290,000 active; decrease of EGFP signal, % at 10 µM;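 active = EGFP signal decrease of at least 30% at 10 µM or well 3 SD below plate mean, unless failing retest; inactive = the rest, including hits failing retest or dose response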
Target sequence (Q05BA5 1-1403): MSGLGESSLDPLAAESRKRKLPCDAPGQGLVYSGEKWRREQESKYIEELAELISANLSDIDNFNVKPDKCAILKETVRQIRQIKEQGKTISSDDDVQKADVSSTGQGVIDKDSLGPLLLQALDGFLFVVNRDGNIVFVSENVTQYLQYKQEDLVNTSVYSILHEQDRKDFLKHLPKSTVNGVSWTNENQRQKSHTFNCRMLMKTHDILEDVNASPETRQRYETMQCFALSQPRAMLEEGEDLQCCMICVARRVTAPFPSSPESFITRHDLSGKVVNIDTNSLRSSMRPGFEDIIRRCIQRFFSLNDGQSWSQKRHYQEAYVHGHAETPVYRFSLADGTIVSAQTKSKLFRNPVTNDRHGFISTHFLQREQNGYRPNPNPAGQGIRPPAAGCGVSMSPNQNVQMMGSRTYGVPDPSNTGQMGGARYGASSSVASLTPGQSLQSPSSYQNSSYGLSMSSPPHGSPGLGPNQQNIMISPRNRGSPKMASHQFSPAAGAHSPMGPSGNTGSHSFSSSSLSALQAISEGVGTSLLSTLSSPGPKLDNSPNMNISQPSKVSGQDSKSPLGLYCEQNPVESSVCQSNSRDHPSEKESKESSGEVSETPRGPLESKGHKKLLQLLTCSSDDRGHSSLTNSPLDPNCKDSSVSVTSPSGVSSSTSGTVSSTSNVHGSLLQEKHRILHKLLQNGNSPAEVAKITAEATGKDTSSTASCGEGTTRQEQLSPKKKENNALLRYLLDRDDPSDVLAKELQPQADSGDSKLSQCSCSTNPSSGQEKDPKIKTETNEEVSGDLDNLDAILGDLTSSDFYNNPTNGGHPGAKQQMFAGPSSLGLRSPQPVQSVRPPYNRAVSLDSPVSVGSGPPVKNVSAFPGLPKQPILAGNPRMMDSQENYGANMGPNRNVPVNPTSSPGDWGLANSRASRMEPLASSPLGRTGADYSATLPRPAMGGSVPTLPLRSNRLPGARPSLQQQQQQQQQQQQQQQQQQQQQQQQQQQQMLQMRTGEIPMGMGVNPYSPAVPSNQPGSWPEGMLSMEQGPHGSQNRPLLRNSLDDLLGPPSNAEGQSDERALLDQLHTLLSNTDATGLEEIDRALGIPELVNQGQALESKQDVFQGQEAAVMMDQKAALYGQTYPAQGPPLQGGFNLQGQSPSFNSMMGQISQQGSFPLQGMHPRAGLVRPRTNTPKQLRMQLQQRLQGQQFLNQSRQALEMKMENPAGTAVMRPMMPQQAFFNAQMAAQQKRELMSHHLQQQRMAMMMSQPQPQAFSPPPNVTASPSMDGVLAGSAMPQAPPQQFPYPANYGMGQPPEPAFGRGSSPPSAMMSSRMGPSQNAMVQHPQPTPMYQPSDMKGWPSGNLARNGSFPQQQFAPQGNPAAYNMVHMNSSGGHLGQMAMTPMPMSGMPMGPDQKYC
T cell modulator: modulates CD8 T cell binding to vesicles. 2C CD8+ T cell-vesicle binding, flow cytometry; hits give low values. response (vesicle binding), % at 7 µM. 0.068% of 330,000 active. AID 2052;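 active = response, share of CD8 T cells binding vesicles, and their 90th percentile fluorescence all below set limits, cut at about 80% in these data, passing the limit was not always enough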;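 note: values below 100% mean blocked vesicle binding to the CD8+ T cells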
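incubation = binding step 1.5 h, 37 °C, antibody labelling 20 min, ice | test system = 2C mouse CD8+ T cells | read-out basis = percent CD8+ FL2 mean versus row control | controls = Peptide-free naked vesicles (low) and QL9 vesicles with 0.7% DMSO vehicle (high) | detection = flow cytometry of vesicle-bound cells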
SUMO HTRF inh: blocks human SUMOylation mediated by UBC9; P63279; HTRF SUMOylation assay, SAE1/SAE2 + UBC9, in vitro; inhibition, % at 35 µM; 0.36% of 290,000 active; in the data active = inhibition above about 50%, passing the limit was not always enough
Of the large screens only hits and unclear results are named; the others gave an inactive call. Most compounds without a hit are left out; they make up all but 1.9% or so of the library.

CCOC(=O)/C(N=Nc1sc(C(=O)OC)c(C)c1C(=O)OCC)=C(\O)CCl	IMP-1 inh 4.7
CC(=O)N(Cc1nc2sc(C)c(C)c2c(=O)[nH]1)C1CCCC1	Fh CTSL1 inh 27
O=C(NCCCn1ccnc1)C(=O)NCC1OCCN1S(=O)(=O)c1ccc2c(c1)OCCO2 (stereo not given)	IMP-1 inh 5.1
Cc1ccc(-n2c(=O)[nH]c3c(C(N)=O)nc(C(C)C)nc32)cc1	none
CC[C@@H](C)[C@H](CN[C@H](CNC)[C@@H](C)O)NCCc1ccc(OC)cc1	VIM-2 inh 11.0
COc1ccc(CC(=O)NCC2(N3CCCCC3)CCCCC2)cc1	Fh CTSL1 inh 29
Cc1sc2ncnc(N3CCN(Cc4ccccc4)CC3)c2c1-c1ccc(F)cc1	none
O=C(c1n[nH]c2ccccc12)N1CCN(S(=O)(=O)c2ccccc2)CC1	none (no result: Fh CTSL1 inh, IMP-1 inh, VIM-2 inh, p-CIP stab down, SUMO HTRF inh)
O=C(c1ccc2c(c1)[nH]c(=S)n1c3ccccc3nc21)N1CCN(c2ncccn2)CC1	SUMO HTRF inh 60.7
CCCc1ccc2oc(C(=O)NCc3nnc(C)o3)c(C)c2c1	none (no result: Fh CTSL1 inh)
Cc1c(O)c(CN(C)C)cc2c1oc(=O)c1ccccc12	VIM-2 inh 11.0
COc1cc(/C=N/NC(=O)C2C3CCCCC32C)cc(Br)c1O (stereo not given)	none
Cc1c(O)c(CN2CCCCC2)cc2c1oc(=O)c1ccccc12	none
Cn1c(N)nc2nc(CCc3ccccc3)c(=O)[nH]c2c1=O	IMP-1 inh 5.2
COc1ccccc1OCCNC(=O)c1ccc(S(=O)(=O)N(C)C)cc1	none
CN(Cc1ccccc1)C(=O)c1ccc(NC(=O)c2ccccc2)cc1	none
CCc1nccn1CCC(=O)N1CCCC(N2CCN(c3cccc(Cl)c3)CC2)C1 (stereo not given)	none (no result: Fh CTSL1 inh)
O=C(Nc1ccc(-c2n[nH]c(=S)o2)cc1)c1ccccc1Br	none
COc1ccc(-c2cc(C(F)(F)F)nc(N3CCOCC3)n2)cc1OC	none
NS(=O)(=O)c1cccc(C(=O)NC2CCSc3ccccc32)c1 (stereo not given)	none
C=C(NC(=O)C(=C)NC(=O)c1csc(C2=NC3c4csc(n4)C4NC(=O)c5csc(n5)C([C@@](C)(O)C(C)O)NC(=O)C5CSC(=N5)/C(=C\C)NC(=O)C(C(C)O)NC(=O)c5csc(n5)[C@]3(CC2)NC(=O)C(C)NC(=O)C(=C)NC(=O)C(C)NC(=O)C(C(C)CC)NC2C=Cc3c(C(C)O)cc(nc3C2O)C(=O)OC4C)n1)C(N)=O (stereo not given in full)	none (no result: IMP-1 inh, VIM-2 inh, p-CIP stab down, SUMO HTRF inh)
Clc1nn2cnnc2c2ccccc12	none
Cc1cc(/C=C2\SC(=S)NC2=O)c(C)n1-c1ccc(O)cc1	VIM-2 inh 8.1
O=C(NC1CC1)C1CCN(c2nc3ccccc3s2)CC1	none
O=[N+]([O-])c1cccc(CNC2CCCCCC2)c1	none
CC(C)c1ccccc1OCC(=O)Nc1ccccc1C(=O)N1CCOCC1	none
Cc1c(NC(=O)c2cc(C3CC3)on2)c(=O)n(-c2ccccc2)n1C	Fh CTSL1 inh 42
N#Cc1ccsc1NC(=O)COC(=O)c1cc2ccccc2cc1O	none
COc1cc(NC(=O)CCc2nnc3ccc(N4CCN(c5cccc(OC)c5)CC4)nn23)cc(OC)c1	Fh CTSL1 inh 66.4
CC1=C(C(=O)O)N2C(=O)C(NC(=O)c3ccn(C)n3)C2SC1 (stereo not given)	none
CCN(CC)C(=O)CSc1nc2ncccc2[nH]1	Fh CTSL1 inh 18.6 (no result: T cell modulator)
CC(C)(C)c1ccc(OCC(=O)NNC(=O)c2cccnc2)cc1	none
N#CC1=C(S)N(c2ccccc2)C(c2ccc(-c3ccccc3Cl)o2)NC1=O (stereo not given)	IMP-1 inh 12
Cc1ccsc1/C=N/NC(=O)C1C(=O)NCC1c1ccccc1 (stereo not given)	none
CCCCNC(=O)CS(=O)Cc1nc(-c2cccs2)oc1C (stereo not given)	IMP-1 inh 6.1
CCOC(=O)N1CCN(CC(=O)N2CCC(C(N)=O)CC2)CC1	none
CCCNC(=O)C(Sc1ccccc1)c1ccccc1 (stereo not given)	Fh CTSL1 inh 35.5
COC(=O)C1CCCN1S(=O)(=O)c1ccc2ccccc2c1 (stereo not given)	none
O=C1c2cccc(OCc3ccc(F)cc3)c2CCN1Cc1ccc(F)cc1	none
